Measured values published in ChEMBL document CHEMBL3745596, “Chlorophenoxy aminoalkyl derivatives as histamine H(3)R ligands and antiseizure agents” (Bioorg Med Chem, 2016).
pKi: −log10 of the molar value. Calls of active or inactive are those of the source.

Assays:
Rattus norvegicus [1] = test: Neurotoxicity in Sprague-Dawley rat at 30 mg/kg, ip after 1 hr by rotarod test; assay type: toxicity, organism-based; settings: in vivo
In short: (§1)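 Male Sprague–Dawley rats given compound ip as a suspension in 0.5% methylcellulose, groups of four. Rotarod: 1 inch knurled rod at 6 rpm; three falls within 1 min counts as neurotoxic. Scored as number toxic/number tested at pretreatment times between 0.25 and 4 h, or at the stated time.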

Mus musculus [2] = test: Neurotoxicity in CF1 albino mouse at 45 mg/kg, ip after 0.25 to 0.5 hrs by rotarod test; assay type: toxicity, organism-based; settings: in vivo
In short: (§2)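 Rotarod neurotoxicity in male albino CF-1 mice dosed ip with compound suspended in 0.5% methylcellulose. Animal placed on a 1 inch diameter knurled plastic rod rotating at 6 rpm. Neurotoxicity scored when the animal falls off three times within 1 min. Readout is number of animals toxic/number tested at the stated time after dosing. TD50 with 95% confidence interval from the quantitative study.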

Mus musculus [3] = test: Neurotoxicity in CF1 albino mouse at 50 mg/kg, ip after 1 hr by rotarod test; assay type: toxicity, organism-based; settings: in vivo; in short: as §2
Mus musculus [4] = test: Neurotoxicity in CF1 albino mouse at 50 mg/kg, ip after 0.25 hrs by rotarod test; assay type: toxicity, organism-based; settings: in vivo; in short: as §2
Mus musculus [5] = test: Neurotoxicity in CF1 albino mouse assessed as death at 300 mg/kg, ip after 0.5 hrs by rotarod test; assay type: toxicity, organism-based; settings: in vivo
In short: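 Male albino CF-1 mice dosed ip with compound suspended in 0.5% methylcellulose, then placed on a 1-inch knurled plastic rod turning at 6 rpm. A fall three times within 1 min counted as neurotoxicity. Observations were made at 0.5 h and 4 h after dosing. Result given as animals showing toxicity per animals tested, with the kind of toxicity recorded.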

Mus musculus [6] = test: Anticonvulsant activity in CF1 albino mouse assessed as protection against subcutaneous pentetrazole-induced seizure at 30 mg/kg, ip after 4 hrs; assay type: functional, organism-based
In short: (§3)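 Male CF-1 mice, ip in 0.5% methylcellulose; pentetrazole at CD97 (85 mg/kg) injected subcutaneously in a loose fold of neck skin. Observed 30 min; absence of even a threshold seizure (single clonic spasm lasting at least 5 s) counted as protection. Scored protected/tested, or ED50.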

Mus musculus [7] = test: Neurotoxicity in ip dosed CF1 albino mouse after 0.25 hrs by rotarod test; assay type: toxicity, organism-based; settings: in vivo
In short: as §2, with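 “dosing.” for “dosing. TD50 with 95% confidence interval from the quantitative study.”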

Mus musculus [8] = test: Neurotoxicity in CF1 albino mouse at 30 mg/kg, ip after 0.5 hrs by rotarod test; assay type: toxicity, organism-based; settings: in vivo; in short: as §2
Rattus norvegicus [9] = test: Anticonvulsant activity in Sprague-Dawley rat assessed as protection against pilocarpine-induced convulsive status epilepticus at 65 mg/kg, ip; assay type: functional, organism-based
In short: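 Male Sprague Dawley rats (150–180 g) dosed ip, pilocarpine 50 mg/kg ip given; compound dosed immediately at first behavioral Stage 3 seizure or 30 min later. Number protected from Racine Stage 3 or greater seizures recorded.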

Rattus norvegicus [10] = test: Anticonvulsant activity in Sprague-Dawley rat assessed as protection against maximal electroshock-induced seizure at 30 mg/kg, po; assay type: functional
Rattus norvegicus [11] = test: Anticonvulsant activity in ip dosed Sprague-Dawley rat assessed as protection against maximal electroshock-induced seizure after 0.25 hrs; assay type: functional
Mus musculus [12] = test: Anticonvulsant activity in CF1 albino mouse assessed as protection against maximal electroshock-induced seizure at 30 mg/kg, ip after 0.5 hrs; assay type: functional, organism-based
In short: (§4)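 Male CF-1 mice dosed ip as suspension in 0.5% methylcellulose. Corneal electrodes deliver 60 Hz alternating current, 50 mA for […], after a drop of 0.5% tetracaine HCl in 0.9% NaCl per eye. Protection means abolition of hindlimb tonic extension; scored as protected/tested, or ED50 with 95% confidence interval.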

Rattus norvegicus [13] = test: Anticonvulsant activity in Sprague-Dawley rat assessed as protection against maximal electroshock-induced seizure at 30 mg/kg, ip after 4 hrs; assay type: functional, organism-based
Mus musculus [14] = test: Anticonvulsant activity in CF1 albino mouse assessed as protection against subcutaneous pentetrazole-induced seizure at 30 mg/kg, ip after 0.5 hrs; assay type: functional, organism-based; in short: as §3
Mus musculus [15] = test: Neurotoxicity in CF1 albino mouse at 100 mg/kg, ip after 4 hrs by rotarod test; assay type: toxicity, organism-based; settings: in vivo; in short: as §2
Mus musculus [16] = test: Neurotoxicity in CF1 albino mouse at 300 mg/kg, ip after 4 hrs by rotarod test; assay type: toxicity, organism-based; settings: in vivo; in short: as §2
Rattus norvegicus [17] = test: Neurotoxicity in Sprague-Dawley rat at 30 mg/kg, ip after 4 hrs by rotarod test; assay type: toxicity, organism-based; settings: in vivo; in short: as §1
Mus musculus [18] = test: Neurotoxicity in CF1 albino mouse at 3 mg/kg, ip after 0.5 hrs by rotarod test; assay type: toxicity, organism-based; settings: in vivo; in short: as §2
Rattus norvegicus [19] = test: Neurotoxicity in Sprague-Dawley rat at 30 mg/kg, ip after 0.25 hrs by rotarod test; assay type: toxicity, organism-based; settings: in vivo; in short: as §1
Rattus norvegicus [20] = test: Neurotoxicity in Sprague-Dawley rat at 30 mg/kg, ip after 2 hrs by rotarod test; assay type: toxicity, organism-based; settings: in vivo; in short: as §1
Rattus norvegicus [21] = test: Protective index, ratio of TD50 for ip dosed Sprague-Dawley rat to ED50 for ip dosed Sprague-Dawley rat assessed as protection against maximal electroshock-induced seizure after 0.5 hrs; assay type: functional
In short: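 PI = TD50/ED50. Male CF-1 mice or male Sprague–Dawley rats given compound ip as 0.5% methylcellulose suspension. MES: 60 Hz corneal current, 50 mA mice or 150 mA rats, for […] after tetracaine eye drops; protection is abolition of hindlimb tonic extension.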

Rattus norvegicus [22] = test: Anticonvulsant activity in ip dosed Sprague-Dawley rat assessed as protection against subcutaneous pentetrazole-induced seizure after 0.25 hrs; assay type: functional
Mus musculus [23] = test: Neurotoxicity in CF1 albino mouse assessed as unable to grasp rotarod, sedated and myoclonic jerks at 100 mg/kg, ip after 0.5 hrs by rotarod test; assay type: toxicity, organism-based; settings: in vivo
In short: (§5)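 Rotarod neurotoxicity in male CF-1 mice dosed ip as 0.5% methylcellulose suspension: mouse placed on 1 inch knurled rod rotating at 6 rpm; toxicity when the animal falls off three times within 1 min, with other signs noted. Scored as toxic/tested at 0.5 h and 4 h.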

[24] = Neuroprotective activity in hippocampal slice (unknown origin) assessed as protection against kainic acid-induced cell death using propidium iodide staining; assay type: functional; settings: Hippocampus
In short: (§6)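 Organotypic hippocampal slice cultures exposed to NMDA or kainic acid alone or with compound; propidium iodide in all wells; PI fluorescence intensity of slices, proportional to cell death, compared with excitotoxin-only slices; qualitative.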

Mus musculus [25] = test: Anticonvulsant activity in CF1 albino mouse assessed as protection against 6 Hz-psychomotor-induced seizure at 50 mg/kg, ip after 1 hr; assay type: functional, organism-based
In short: (§7)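 Male CF-1 mice, ip suspension in 0.5% methylcellulose. Corneal stimulation 0.2 ms monopolar rectangular pulses at 6 Hz, 32 mA for 3 s via constant-current device; mice without minimal clonic phase seizure counted protected. Groups of four; read at 0.25, 0.5, 1, 2, 4 h; result as protected/tested.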

Mus musculus [26] = test: Anticonvulsant activity in CF1 albino mouse assessed as protection against maximal electroshock-induced seizure at 3 mg/kg, ip after 0.5 hrs; assay type: functional, organism-based; in short: as §4
Mus musculus [27] = test: Neurotoxicity in CF1 albino mouse at 50 mg/kg, ip after 2 hrs by rotarod test; assay type: toxicity, organism-based; settings: in vivo; in short: as §2
[28] = Neuroprotective activity in hippocampal slice (unknown origin) assessed as protection against NMDA-induced cell death using propidium iodide staining; assay type: functional; settings: Hippocampus; in short: as §6
Mus musculus [29] = test: Neurotoxicity in CF1 albino mouse at 30 mg/kg, ip after 4 hrs by rotarod test; assay type: toxicity, organism-based; settings: in vivo; in short: as §2
Mus musculus [30] = test: Anticonvulsant activity in CF1 albino mouse assessed as protection against 6 Hz-psychomotor-induced seizure at 50 mg/kg, ip after 2 hrs; assay type: functional, organism-based; in short: as §7
Mus musculus [31] = test: Neurotoxicity in CF1 albino mouse at 50 mg/kg, ip after 4 hrs by rotarod test; assay type: toxicity, organism-based; settings: in vivo; in short: as §2
Histamine H3 receptor = Histamine H3 receptor (Homo sapiens, UniProt Q9Y5N1); test: Displacement of [3H]-Nalpha-methylhistamine from human recombinant histamine H3 receptor expressed in HEK293 cells after 90 mins; assay type: cell-based
Mus musculus [32] = test: Neurotoxicity in CF1 albino mouse at 50 mg/kg, ip after 0.5 hrs by rotarod test; assay type: toxicity, organism-based; settings: in vivo; in short: as §2
Mus musculus [33] = test: Anticonvulsant activity in CF1 albino mouse assessed as protection against 6 Hz-psychomotor-induced seizure at 50 mg/kg, ip after 4 hrs; assay type: functional, organism-based; in short: as §7
Mus musculus [34] = test: Anticonvulsant activity in CF1 albino mouse assessed as protection against maximal electroshock-induced seizure at 30 mg/kg, ip after 4 hrs; assay type: functional, organism-based; in short: as §4
Mus musculus [35] = test: Anticonvulsant activity in CF1 albino mouse temporal lobe epilepsy model at 30 mg/kg, ip; assay type: functional, organism-based
In short: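 Adult male CF1 mice corneal-kindled to 5 consecutive secondarily generalized seizures (Racine stage 4 or 5). Four fully kindled mice dosed ip and tested 0.5 h later; seizure score below 3 counted protected.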

Mus musculus [36] = test: Anticonvulsant activity in CF1 albino mouse assessed as protection against 6 Hz-psychomotor-induced seizure at 50 mg/kg, ip after 0.25 hrs; assay type: functional, organism-based; in short: as §7
Mus musculus [37] = test: Anticonvulsant activity in CF1 albino mouse assessed as protection against maximal electroshock-induced seizure at 100 mg/kg, ip after 0.5 hrs; assay type: functional, organism-based; in short: as §4
Mus musculus [38] = test: Anticonvulsant activity in CF1 albino mouse assessed as protection against maximal electroshock-induced seizure at 10 mg/kg, ip after 0.5 hrs; assay type: functional, organism-based; in short: as §4
Mus musculus [39] = test: Neurotoxicity in CF1 albino mouse at 10 mg/kg, ip after 0.5 hrs by rotarod test; assay type: toxicity, organism-based; settings: in vivo; in short: as §5
Rattus norvegicus [40] = test: Neurotoxicity in Sprague-Dawley rat at 30 mg/kg, ip after 0.5 hrs by rotarod test; assay type: toxicity, organism-based; settings: in vivo; in short: as §1

Sequence of Histamine H3 receptor (Q9Y5N1 whole entry): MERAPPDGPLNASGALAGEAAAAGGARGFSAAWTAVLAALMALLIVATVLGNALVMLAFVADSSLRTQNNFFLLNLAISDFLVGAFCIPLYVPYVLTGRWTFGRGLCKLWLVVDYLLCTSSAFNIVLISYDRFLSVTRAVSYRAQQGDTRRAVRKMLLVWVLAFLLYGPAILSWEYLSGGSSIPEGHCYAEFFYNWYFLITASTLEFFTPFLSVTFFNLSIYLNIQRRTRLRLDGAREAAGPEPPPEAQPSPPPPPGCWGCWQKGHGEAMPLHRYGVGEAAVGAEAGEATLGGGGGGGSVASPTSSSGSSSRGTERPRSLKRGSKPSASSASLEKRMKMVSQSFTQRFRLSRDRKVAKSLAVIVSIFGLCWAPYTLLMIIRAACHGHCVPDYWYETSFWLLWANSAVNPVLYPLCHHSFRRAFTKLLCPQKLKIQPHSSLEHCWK

Compound: Clc1ccc(OCCCCCCN2CCCCCC2)cc1.O=C(O)C(=O)O
- Activity (Rattus norvegicus [1]): Non-toxic
- Activity (Mus musculus [2]): Toxic
- Activity (Mus musculus [3]): Non-toxic
- Activity (Mus musculus [4]): Non-toxic
- Activity (Mus musculus [5]): Toxic
- Activity (Mus musculus [6]): inactive
- TD50 (median neurotoxic dose) (Mus musculus [7]): 36.2 mg/kg
- Activity (Mus musculus [8]): Non-toxic
- Activity (Rattus norvegicus [9]): Active
- Activity (Rattus norvegicus [10]): 25%
- ED50 (Rattus norvegicus [11]): 14 mg/kg
- Activity (Mus musculus [12]): Active
- Activity (Rattus norvegicus [13]): inactive
- Activity (Mus musculus [14]): inactive
- Activity (Mus musculus [15]): Non-toxic
- Activity (Mus musculus [16]): Non-toxic
- Activity (Rattus norvegicus [17]): Non-toxic
- Activity (Mus musculus [18]): Non-toxic
- Activity (Rattus norvegicus [19]): Non-toxic
- Activity (Rattus norvegicus [20]): Non-toxic
- Ratio TD50/ED50 (Rattus norvegicus [21]): 3.2
- ED50 (Rattus norvegicus [22]): > 47 mg/kg
- Activity (Mus musculus [23]): Toxic
- Activity [24]: inactive
- Activity (Mus musculus [25]): inactive
- Activity (Mus musculus [26]): inactive
- Activity (Mus musculus [27]): Non-toxic
- Activity [28]: inactive
- Activity (Mus musculus [29]): Non-toxic
- Activity (Mus musculus [30]): inactive
- Activity (Mus musculus [31]): Non-toxic
- pKi (Histamine H3 receptor): 6.63
- Activity (Mus musculus [32]): Non-toxic
- Activity (Mus musculus [33]): inactive
- Activity (Mus musculus [34]): inactive
- Activity (Mus musculus [35]): inactive
- Activity (Mus musculus [36]): inactive
- Activity (Mus musculus [37]): Active
- Activity (Mus musculus [38]): inactive
- Activity (Mus musculus [39]): Non-toxic
- Activity (Rattus norvegicus [40]): Non-toxic
